# Measured values published in PubChem BioAssay.
# The source made the active and inactive calls.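 Rule for the calls, unless noted: active = viability at or below 30% in both replicate assays; inconclusive = viability at or below 30% in just one of the two assays; inactive = the rest.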
# Experiments:
# [1] = HUVEC growth inhibition – cell-based, human, primary screen (AID 575); conditions: HUVEC proliferation, CellTiter-Glo luminescence, 72 h; at 10 µM; stronger effect = lower value;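 note: 100% = median of untreated cell wells with 0.1% DMSO on each plate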
# Procedure, shortened: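 Material: primary human umbilical vein endothelial cells / Schedule: 72 h exposure, 37 °C, 5% CO2, 30 min RT equilibration / Signal: ATP-based CellTiter-Glo luminescent read / Read-out basis: percent of median DMSO-control luminescence / Control set: 32 DMSO-only cell-control wells (high), 32 MePR drug-control wells (low) per plate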
# [2] = growth inhibitors of H69AR lung tumor, primary screen, human, duplicate replicates (AID 580;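 active = viability at or under a set limit in both replicates, limit being median viability minus 3 SD, cut at about 48% in these data, passing the limit was not always enough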;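 note: 100% = mean luminescence of untreated wells and 0% = no signal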); conditions: H69AR lung tumor cells viability, ATP luminescence, 72 h; at 10 µM; stronger effect = lower value
# [3] = reversal of MRP1-mediated doxorubicin resistance, pilot screen, H69AR cells, doxorubicin co-treatment (AID 601;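 active = viability loss from added drug above about 55%, and viability with drug at most 40%, in both replicates, limit read from the data, passing the limit was not always enough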); conditions: CellTiter-Glo, 72 h, at 10 µM; for differential viability (reversal): stronger effect = higher value
# [4] = 384-well plate pilot, post-Golgi transport modulator project, inhibition of yeast transport mutant growth (AID 636; in the data active = inhibition above about 31%); conditions: absorbance 615 nm, about 18 h, stronger effect = higher value
# [5] = growth suppression of yeast trafficking mutant, preliminary HTS, modulators of trafficking downstream of Golgi apparatus project, 1536-format plate, OD 615 nm (AID 637; in the data active = inhibition above about 30%); conditions: yeast transport mutant growth, absorbance 615 nm, 18 h; stronger effect = higher value
# [6] = H69AR cells + 2 uM doxorubicin, measured here: viability with 2 uM doxorubicin, stronger effect = lower value
# [7] = H69AR cells, compound alone cytotoxicity
SMILES,viability [1],viability [2],differential viability (reversal) ([3]; H69AR cells + 2 uM doxorubicin),"viability [3, 6]","viability [3, 7]",inhibition [4],inhibition [5]
Nc1nc(-c2ccc(Cl)cc2)cc(C(F)(F)F)n1,107% (inactive),105% (inactive),13.3% (inactive),91.3%,105%,-1.82% (inactive),-1.11% (inactive)
CCOC(=O)Cc1nnc(NC(=O)CSc2nnc3c4ccccc4n(C(C)C)c3n2)s1,83.9% (inactive),75.6% (inactive),0.7% (inactive),74.9%,75.6%,-0.91% (inactive),-1.43% (inactive)
CN1CCCc2cc(C#N)c(=O)[nH]c21,99.7% (inactive),107% (inactive),8.18% (inactive),99.3%,107%,-5.71% (inactive),-2.38% (inactive)
C=C(C)COc1ccc(-c2n[nH]c(C)c2-c2ccccc2)c(O)c1,2.96% (active),21.1% (active),7.88% (inactive),13.2%,21.1%,-1.69% (inactive),9% (inactive)
CC(=O)NCC(=O)OC(C)C(=O)Nc1ccc(C(C)=O)cc1 (configuration not stated),97.1% (inactive),95.2% (inactive),-2.15% (inactive),97.3%,95.2%,-6.75% (inactive),-5.4% (inactive)
O=c1oc(-c2ccco2)nc2ccccc12,92.6% (inactive),91% (inactive),4.72% (inactive),86.2%,91%,-0.78% (inactive),-2.22% (inactive)
COc1cccc(OC)c1C(=O)Nc1ccccc1N1CCCC1,91.1% (inactive),91.6% (inactive),6.71% (inactive),84.9%,91.6%,-1.71% (inactive),-2.86% (inactive)
c1ccc(-c2nn3nnnc3c3ccccc23)cc1,105% (inactive),90.8% (inactive),0.43% (inactive),90.3%,90.8%,-1.04% (inactive),0.79% (inactive)
Cc1ccccc1NC(=O)c1ccc(NC(=O)c2ccco2)cc1,102% (inactive),80.7% (inactive),1.25% (inactive),79.4%,80.7%,-6.84% (inactive),-4.6% (inactive)
O=S1(=O)C=CC(Nc2cccc(Cl)c2)C1 (configuration not stated),76.3% (inactive),65.7% (inactive),-0.23% (inactive),65.9%,65.7%,-3.68% (inactive),4.29% (inactive)
CCCCCCn1c(CN2CCN(Cc3ccccc3)CC2)nc2c1c(=O)n(C)c(=O)n2C,86.6% (inactive),70.9% (inactive),38.8% (inactive),32.1%,70.9%,-5.48% (inactive),4.55% (inactive)
CCCN(CCO)Cc1cccc(Br)c1,101% (inactive),99.1% (inactive),5.32% (inactive),93.8%,99.1%,-6.05% (inactive),3.65% (inactive)
COc1ccc(OC)c(S(=O)(=O)NCCO)c1,87.5% (inactive),95.2% (inactive),14.5% (inactive),80.7%,95.2%,-2.34% (inactive),6.35% (inactive)
Nc1nc(-c2ccc(Cl)cc2)nn1C(=O)c1cccnc1,98.2% (inactive),96.4% (inactive),0.94% (inactive),95.5%,96.4%,0.13% (inactive),4.29% (inactive)
COc1ccc2c(c1)CCc1c(C(=O)N3CC4(C)CC3CC(C)(C)C4)noc1-2 (configuration not stated),52.3% (inactive),75.1% (inactive),0.855% (inactive),74.3%,75.1%,-2.34% (inactive),-3.02% (inactive)
CN(c1ccccc1C(=O)N1CCN(c2cccc(Cl)c2)CC1)S(C)(=O)=O,108% (inactive),93.8% (inactive),-0.775% (inactive),94.5%,93.8%,-6.53% (inactive),1.43% (inactive)
CC(=O)c1cc(-c2ccccc2)n(CC(=O)N2CCC(N3CCCCC3)CC2)c1C,85.3% (inactive),82.7% (inactive),-2.33% (inactive),85.1%,82.7%,-2.73% (inactive),0.63% (inactive)
COc1cccc(C(c2nnnn2Cc2ccccc2)N2CCN(C(=O)c3ccco3)CC2)c1OC (configuration not stated),77.5% (inactive),82.3% (inactive),-9.06% (inactive),91.4%,82.3%,-1.84% (inactive),-6.35% (inactive)
O=C(Nc1nnc(CCN2CCCCC2)s1)C1CCCCC1,93.4% (inactive),91.9% (inactive),7.11% (inactive),84.7%,91.9%,-5.73% (inactive),4.76% (inactive)
O=C(Nc1ccccc1C(=O)N1CCOCC1)C1CCC(=O)N1C1CCCC1 (configuration not stated),108% (inactive),95% (inactive),-0.755% (inactive),95.7%,95%,-8.8% (inactive),-3.97% (inactive)
O=C(Nc1ccc(Cc2ccncc2)cc1)C1CC1,88.2% (inactive),99.5% (inactive),17.4% (inactive),82.1%,99.5%,-2.21% (inactive),1.75% (inactive)

SMILES,viability [1],viability [2],differential viability (reversal) ([3]; H69AR cells + 2 uM doxorubicin),"viability [3, 6]","viability [3, 7]",inhibition [4],inhibition [5]
CCCCCC1NC(=O)NC1CCCCCC(=O)O (configuration not stated),98.5% (inactive),104% (inactive),14.3% (inactive),89.2%,104%,-0.91% (inactive),-2.22% (inactive)
c1ccc(CCc2nn3c(Cn4cnc5ccccc54)nnc3s2)cc1,75.8% (inactive),81.8% (inactive),-3.56% (inactive),85.4%,81.8%,-1.18% (inactive),11.4% (inactive)
O=C(NC1=NCCS1)c1nc(-c2ccccc2)n(-c2ccccc2)n1,70.4% (inactive),101% (inactive),8.75% (inactive),92.1%,101%,-3.73% (inactive),0.63% (inactive)
CN1CCN(C(=O)CN(Cc2ccc(Cl)cc2)S(C)(=O)=O)CC1,93.3% (inactive),94.5% (inactive),-1.31% (inactive),95.8%,94.5%,-1.45% (inactive),4.44% (inactive)
C=CCn1c(=S)[nH]c2nc3c(cc2c1=O)COC(C)(C)C3,90% (inactive),77.8% (inactive),5.84% (inactive),72%,77.8%,-5.06% (inactive),2.86% (inactive)
CCN(C(=O)c1c(-c2ccccc2)noc1C)c1ccccc1,100% (inactive),93.8% (inactive),9.52% (inactive),84.3%,93.8%,-1.18% (inactive),14.9% (inactive)
COc1cccc(Oc2ccc(N)cc2)c1,74.9% (inactive),74.8% (inactive),-6.83% (inactive),81.7%,74.8%,0% (inactive),-3.33% (inactive)
O=C(CCCn1c(=O)c2sccc2n(Cc2ccc(F)cc2)c1=O)NCc1ccco1,51.1% (inactive),27.4% (active),-52% (inactive),79.4%,27.4%,-0.39% (inactive),-4.44% (inactive)
COc1ccc(Br)cc1S(=O)(=O)N1CCOCC1,99.7% (inactive),87.2% (inactive),3.77% (inactive),83.5%,87.2%,-2.76% (inactive),1.75% (inactive)
CCOC(=O)c1sc(NS(=O)(=O)c2ccc(NC(C)=O)cc2)nc1C,112% (inactive),96% (inactive),7.92% (inactive),88.1%,96%,-1.97% (inactive),2.22% (inactive)
Cc1nc(-c2ccc(NC(=O)c3cccs3)cc2)cs1,58.8% (inactive),62.3% (inactive),9.12% (inactive),53.2%,62.3%,0.13% (inactive),1.9% (inactive)
CCCc1nc2ccccc2c2nc(N)nn12,99.8% (inactive),94.1% (inactive),12.3% (inactive),81.8%,94.1%,-5.26% (inactive),0.95% (inactive)
Nc1c(C(=O)NCCN2CCOCC2)c2nc3ccccc3nc2n1-c1ccc2c(c1)OCO2,51.9% (inactive),18.1% (active),-8.75% (inactive),26.8%,18.1%,-6.27% (inactive),6.19% (inactive)
CCN1CCN(Cc2ccccc2NC(=O)Nc2ccc(C)cc2)CC1,89.7% (inactive),98% (inactive),11.2% (inactive),86.8%,98%,-5.92% (inactive),-0.16% (inactive)
CCCC(=O)Nc1ccccc1NC(=O)CCC,108% (inactive),96% (inactive),7.25% (inactive),88.8%,96%,-2.24% (inactive),-2.38% (inactive)
COc1cccc(/C(O)=C2/C(=O)C(=O)N(CCN3CCOCC3)C2c2cccnc2)c1 (configuration not stated),98.9% (inactive),93.6% (inactive),0.755% (inactive),92.8%,93.6%,2.99% (inactive),-3.02% (inactive)
CC1CN(c2nc3ccccc3nc2C(C#N)C(=O)NCc2ccc3c(c2)OCO3)CC(C)O1 (configuration not stated),84.6% (inactive),91.2% (inactive),-5.39% (inactive),96.6%,91.2%,-4.93% (inactive),4.76% (inactive)
COc1nc(OC)nc(N2CCC(NC(=O)C(Cc3ccc(C(C)C)cc3)NC(C)=O)CC2)n1 (configuration not stated),110% (inactive),64.4% (inactive),-3.67% (inactive),68%,64.4%,-7.5% (inactive),1.59% (inactive)
CCCCc1cc(=O)oc2c(CN3CCCC3)c(O)c(Cl)cc12,98.2% (inactive),96.6% (inactive),3.32% (inactive),93.3%,96.6%,-3.16% (inactive),3.33% (inactive)
CCOc1ccc(N(CC(=O)NCc2cccc(OC)c2)S(=O)(=O)c2c(C)noc2C)cc1,93.4% (inactive),91.2% (inactive),-4.58% (inactive),95.8%,91.2%,0.27% (inactive),-2.86% (inactive)
